From ChEMBL document CHEMBL6092204, “Synthesis of pyridyl pyrimidine hedgehog signaling pathway inhibitors and their antitumor activity in human pancreatic cancer” (Eur J Med Chem, 2024)
Calls of active or inactive are those of the source. The rule behind the calls is not given here.

How the values were obtained:
PANC-1 [1] = test: Induction of cell cycle arrest in human PANC-1 cells assessed as accumulation at S phase at 10 uM incubated for 48 hrs by PI/RNase staining based flow cytometry (reference value: 7.58 %); assay type: functional
BXPC-3 [2] = test: Induction of apoptosis in human BXPC-3 cells assessed as late apoptotic cells at 2.5 uM incubated for 48 hrs by Annexin V-FITC/PI staining based flow cytometry (reference value: 6.72 %); assay type: functional
[3] = Toxicity in BALB/c nude mouse xenografted with human BxPC-3 cells assessed as necrosis in kidneys at 5 to 15 mg/kg, ip qd for 21 days by H and E staining based analysis; details: in vivo, 504 h
PANC-1 [4] = test: Induction of apoptosis in human PANC-1 cells assessed as early apoptotic cells at 8 uM incubated for 48 hrs by Annexin V-FITC/PI staining based flow cytometry (reference value: 1.88 %); assay type: functional
[5] = Toxicity in BALB/c nude mouse xenografted with human BxPC-3 cells assessed as necrosis in lung at 5 to 15 mg/kg, ip qd for 21 days by H and E staining based analysis; details: in vivo, 504 h
[6] = Toxicity in BALB/c nude mouse xenografted with human BxPC-3 cells assessed as tissue fibrosis in liver at 5 to 15 mg/kg, ip qd for 21 days by H and E staining based analysis; details: in vivo, 504 h
[7] = Toxicity in BALB/c nude mouse xenografted with human BxPC-3 cells assessed as necrosis in spleen at 5 to 15 mg/kg, ip qd for 21 days by H and E staining based analysis; details: in vivo, 504 h
PANC-1 [8] = test: Induction of apoptosis in human PANC-1 cells assessed as necrotic cells at 10 uM incubated for 48 hrs by Annexin V-FITC/PI staining based flow cytometry (reference value: 2.24 %); assay type: functional
[9] = Toxicity in BALB/c nude mouse xenografted with human BxPC-3 cells assessed as cellular edema in liver at 5 to 15 mg/kg, ip qd for 21 days by H and E staining based analysis; details: in vivo, 504 h
BXPC-3 [10] = test: Induction of cell cycle arrest in human BXPC-3 cells assessed as accumulation at S phase at 10 uM incubated for 48 hrs by PI/RNase staining based flow cytometry (reference value: 8.18 %); assay type: functional
BXPC-3 [11] = test: Induction of apoptosis in human BXPC-3 cells assessed as early apoptotic cells at 10 uM incubated for 48 hrs by Annexin V-FITC/PI staining based flow cytometry (reference value: 1.11 %); assay type: functional
BXPC-3 [12] = test: Induction of apoptosis in human BXPC-3 cells assessed as late apoptotic cells at 8 uM incubated for 48 hrs by Annexin V-FITC/PI staining based flow cytometry (reference value: 6.72 %); assay type: functional
BXPC-3 [13] = test: Inhibition of Hh signaling pathway in human BXPC-3 cells assessed as reduction in Ptch1 mRNA level incubated for 48 hrs by qRT-PCR analysis; assay type: cell-based
Outline: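 Total RNA was extracted by column kit after 48 h treatment and checked spectrophotometrically. Gli1 and Ptch1 transcripts were quantified by real-time RT-qPCR with GAPDH as internal control. Results are fold change relative to the untreated group; three separate experiments.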

BXPC-3 [14] = test: Induction of apoptosis in human BXPC-3 cells assessed as early apoptotic cells at 5 uM incubated for 48 hrs by Annexin V-FITC/PI staining based flow cytometry (reference value: 1.11 %); assay type: functional
BXPC-3 [15] = test: Induction of cell cycle arrest in human BXPC-3 cells assessed as accumulation at S phase at 5 uM incubated for 48 hrs by PI/RNase staining based flow cytometry (reference value: 8.18 %); assay type: functional
Mus musculus = test: In vivo inhibition of Gli1 in human BxPC-3 cells xenografted in BALB/c nude mouse at 5 to 15 mg/kg, ip qd for 21 days by IHC analysis; details: dose 5-15 mg/kg, time 21.0 day
[16] = Toxicity in BALB/c nude mouse xenografted with human BxPC-3 cells assessed as inflammatory infiltration in heart at 5 to 15 mg/kg, ip qd for 21 days by H and E staining based analysis; details: in vivo, 504 h
BXPC-3 [17] = test: Induction of cell cycle arrest in human BXPC-3 cells assessed as accumulation at G1 phase at 2.5 uM incubated for 48 hrs by PI/RNase staining based flow cytometry (reference value: 84.2 %); assay type: functional
BXPC-3 [18] = test: Induction of apoptosis in human BXPC-3 cells assessed as viable cells at 10 uM incubated for 48 hrs by Annexin V-FITC/PI staining based flow cytometry (reference value: 91.5 %); assay type: functional; details: read-out: Activity
BxPC-3 [19] = test: Antitumor activity aginst human BxPC-3 cells xenografted in BALB/c nude mouse assessed as decrease in tumor volume at 10 mg/kg, ip qd for 21 days relative to control; design: scale not given: the % may be the effect or the level left; details: time 21 day
BXPC-3 [20] = test: Induction of cell cycle arrest in human BXPC-3 cells assessed as accumulation at G2 phase at 5 uM incubated for 48 hrs by PI/RNase staining based flow cytometry (reference value: 8.15 %); assay type: functional
BXPC-3 [21] = test: Induction of apoptosis in human BXPC-3 cells assessed as late apoptotic cells at 5 uM incubated for 48 hrs by Annexin V-FITC/PI staining based flow cytometry (reference value: 6.72 %); assay type: functional
PANC-1 [22] = test: Antiproliferative activity against human PANC-1 cells assessed as inhibition of cell viability incubated for 48 hrs by MTT assay; assay type: functional, cell-based; details: PANC-1, 48 h
Outline: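 Cells in log phase were seeded at 8,000-10,000/well and allowed to adhere overnight at 37 °C, 5% CO2. Compound from DMSO stock, diluted in medium, was applied for 48 h; controls got drug-free medium, blanks held medium only. MTT (5 mg/mL stock) 4 h, formazan dissolved in DMSO, A490 read. Viability was blank-corrected against untreated cells; IC50 came from a fitted curve; three separate experiments.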

PANC-1 [23] = test: Induction of cell cycle arrest in human PANC-1 cells assessed as accumulation at G2 phase at 5 uM incubated for 48 hrs by PI/RNase staining based flow cytometry (reference value: 5.83 %); assay type: functional
BxPC-3 [24] = test: Antitumor activity aginst human BxPC-3 cells xenografted in BALB/c nude mouse assessed as decrease in tumor weight at 15 mg/kg, ip qd for 21 days; details: time 21.0 day
PANC-1 [25] = test: Induction of apoptosis in human PANC-1 cells assessed as late apoptotic cells at 5 uM incubated for 48 hrs by Annexin V-FITC/PI staining based flow cytometry (reference value: 2.74 %); assay type: functional
[26] = Toxicity in BALB/c nude mouse xenografted with human BxPC-3 cells assessed as necrosis in liver at 5 to 15 mg/kg, ip qd for 21 days by H and E staining based analysis; details: in vivo, 504 h
PANC-1 [27] = test: Induction of apoptosis in human PANC-1 cells assessed as late apoptotic cells at 10 uM incubated for 48 hrs by Annexin V-FITC/PI staining based flow cytometry (reference value: 2.74 %); assay type: functional

- IC50 (PANC-1 [22]): 4.2 µM
Compound: CN(C)Cc1ccc(NC(=O)c2ccc(Nc3nccc(-c4cccnc4)n3)cc2)cc1
- Activity (PANC-1 [1]): 10.5%
- Activity (BXPC-3 [2]): 8.06%
- Activity [3]: Non-toxic
- Activity (PANC-1 [4]): 2.97%
- Activity [5]: Non-toxic
- Activity [6]: Non-toxic
- Activity [7]: Non-toxic
- Activity (PANC-1 [8]): 2.56%
- Activity [9]: Non-toxic
- Activity (BXPC-3 [10]): 3.11%
- Activity (BXPC-3 [11]): 1.86%
- Activity (BXPC-3 [12]): 12.3%
- inhibition (BXPC-3 [13]): Dose-dependent-effect
- Activity (BXPC-3 [14]): 2.71%
- Activity (BXPC-3 [15]): 4.09%
- inhibition (Mus musculus): Active
- Activity [16]: Non-toxic
- Activity (BXPC-3 [17]): 72.7%
- viability at 10 µM (BXPC-3 [18]): 71.8%
- Activity (BxPC-3 [19]): 80%
- Activity (BXPC-3 [20]): 12.5%
- Activity (BXPC-3 [21]): 10.8%
- Activity (PANC-1 [23]): 8.15%
- Activity (BxPC-3 [24]): Active
- Activity (PANC-1 [25]): 7.03%
- Activity [26]: Non-toxic
- Activity (PANC-1 [27]): 22.3%
